Measured values from ChEMBL document CHEMBL3853287, “Characterization of Emodin as a Therapeutic Agent for Diabetic Cataract” (J Nat Prod, 2016).
The source made the active and inactive calls. The calls are words filed in the database; no cut-off is given here.

Legend:
[1] = target: T1, Aldo-keto reductase family 1 member B1 (Homo sapiens, UniProt P15121); experiment: Inhibition of human recombinant aldose reductase expressed in Escherichia coli using DL-glyceraldehyde as substrate in presence of NADPH by spectrophotometric analysis
[2] = target: T1, Aldo-keto reductase family 1 member B1; experiment: Uncompetitive inhibition of human recombinant aldose reductase expressed in Escherichia coli using DL-glyceraldehyde as substrate by double reciprocal plot analysis
[3] = Cytotoxicity against human FHL124 cells assessed as reduction in cell viability at 10 uM after 24 hrs by MTT assay; format: toxicity, cell-based; details: fhl124, 24 h
How it was run: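 FHL 124 human lens epithelial cells grown in low-glucose (1 g L−1) DMEM with 4 mM L-glutamine and 5% FBS at 37 °C, 5% CO2. Seeded at 10^4 cells, treated with emodin for 24 h, then given MTT for 4 h. Viability read as absorbance at 570 nm.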

[4] = target: T1, Aldo-keto reductase family 1 member B1; experiment: Inhibition of aldose reductase in human FHL124 cells assessed as reduction in high glucose-induced elevation of sorbitol accumulation at 5 uM after 24 hrs by colorimetric assay; format: cell-based
How it was run: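 FHL 124 cells (10^5 per 60 mm dish) treated with emodin (5 μM) plus low (5 mM) or high (30 mM) glucose for 24 h. Cells washed twice in cold PBS, lysed and deproteinized. Sorbitol measured in neutralized samples by colorimetric kit at 560 nm.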

[5] = target: T1, Aldo-keto reductase family 1 member B1; experiment: Inhibition of human recombinant aldose reductase expressed in Escherichia coli at 1 uM using DL-glyceraldehyde as substrate in presence of NADPH measured up to 7 days at 37 degC by spectrophotometric analysis
How it was run: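 Inhibitor (1 μM, in DMSO) pre-incubated at 37 °C for 1, 3, 5 and 7 days before testing. Recombinant human AKR1B1 from E. coli then assayed by NADPH oxidation at 340 nm with 1.0 mM DL-glyceraldehyde and 150 μM NADPH in HEPES pH 7.5 buffer. Means ± SEM, n = 3.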

Mus musculus [6] = experiment: In vivo inhibition of aldose reductase in transgenic PAR37 mouse expressing human aldose reductase assessed as reduction in vacuolization at 35 mg/kg, po for 16 days by hematoxylin/eosin staining; format: functional, organism-based
How it was run: (§1)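 PAR37 human AR transgenic mice and nontransgenic littermates, roughly equal by sex. Nursing mothers given 35 mg kg−1 in drinking water (DMSO vehicle) from pups' birth, or from 3 days before birth in one group. Sorbinil 80 mg kg−1 served as ARI control. Lenses taken at P16 and H&E-stained; vacuolated cross-sectional area measured on sections.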

Mus musculus [7] = experiment: In vivo inhibition of aldose reductase in wild type mouse assessed as reduction in vacuolization at 35 mg/kg, po for 16 days by hematoxylin/eosin staining; format: functional, organism-based; how it was run: as §1
Mus musculus [8] = experiment: In vivo inhibition of aldose reductase in wild type mouse assessed as reduction in vacuolization at 35 mg/kg, po administered 3 days prior to birth followed by compound treatment till day 16 by hematoxylin/eosin staining; format: functional, organism-based; how it was run: as §1
Mus musculus [9] = experiment: In vivo inhibition of aldose reductase in transgenic PAR37 mouse expressing human aldose reductase assessed as vacuolization at 35 mg/kg, po for 16 days by hematoxylin/eosin staining (reference value: 18%); format: functional; design: scale not given: the % may be the effect or the level left; how it was run: as §1
Mus musculus [10] = experiment: In vivo inhibition of aldose reductase in transgenic PAR37 mouse expressing human aldose reductase assessed as vacuolization at 35 mg/kg, po administered 3 days prior to birth followed by compound treatment till day 16 by hematoxylin/eosin staining (reference value: 18%); format: functional; design: scale not given: the % may be the effect or the level left; how it was run: as §1
Mus musculus [11] = experiment: In vivo inhibition of aldose reductase in transgenic PAR37 mouse expressing human aldose reductase assessed as reduction in vacuolization at 80 mg/kg, po for 16 days by hematoxylin/eosin staining; format: functional, organism-based
How it was run: (§2)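 Drug dissolved in DMSO was given in the drinking water of nursing mothers from the pups' birthdate, dosed at 80 mg kg−1 to the mother; vehicle group received DMSO. Pups were PAR37 human AR transgenic mice or nontransgenic littermates, balanced by gender, n = 3. Lenses were taken at P16 and sectioned with H&E staining, and vacuolated cross-sectional area was measured as percent of lens.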

Mus musculus [12] = experiment: In vivo inhibition of aldose reductase in wild type mouse assessed as reduction in vacuolization at 80 mg/kg, po for 16 days by hematoxylin/eosin staining; format: functional, organism-based; how it was run: as §2
Mus musculus [13] = experiment: In vivo inhibition of aldose reductase in transgenic PAR37 mouse expressing human aldose reductase assessed as vacuolization at 80 mg/kg, po for 16 days by hematoxylin/eosin staining (reference value: 18%); format: functional; design: scale not given: the % may be the effect or the level left; how it was run: as §2

Row | SMILES | IC50 [1] [µM] | Ki [2] [µM] | Activity [3] | inhibition [4] | inhibition [5] | inhibition (Mus musculus [6]) | inhibition (Mus musculus [7]) | inhibition (Mus musculus [8]) | Activity (Mus musculus [9]) [%] | Activity (Mus musculus [10]) [%] | inhibition (Mus musculus [11]) | inhibition (Mus musculus [12]) | Activity (Mus musculus [13]) [%]
1 | Cc1cc(O)c2c(c1)C(=O)c1cc(O)cc(O)c1C2=O [EMODIN] | 2.69 | 2.11 | Toxic | Active | Active | Active | Active | Active | 6.3 | 2 |  |  | 
2 | O=C1NC(=O)[C@@]2(CCOc3ccc(F)cc32)N1 [SORBINIL] |  |  |  |  |  |  |  |  |  |  | Active | Active | 3.8
